Experimental data reported in ChEMBL document CHEMBL1926577, “Novel 1,3,4-heterodiazole analogues: synthesis and in-vitro antitumor activity” (2012).
Activity calls are given as the source filed them. No cut-off for these calls is given here.

Tests used:
Format in all cases: functional
[1] = Growth inhibition of human colon cancer cells after 48 hrs by coulter counter method; settings: Cancer cell lines
In short: (§1)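 NCI 60-line panel cells. Compound is dissolved in DMSO and diluted in phosphate-buffered saline, with final DMSO below 1%. It is added in duplicate wells to cultures at 6 × 10⁴ cells/ml and held at 37 °C, 5% CO₂, humidified, for 48 h. Cells are diluted 10-fold in saline, counted by Coulter counter and dilution-corrected. Vehicle controls contain PBS plus DMSO.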

[2] = tested on: NCI-H23; experiment: Growth inhibition of human NCI-H23 cells at 10 uM after 48 hrs by coulter counter method; settings: NCI-H23, 48 h, read-out: GI
In short: (§2)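 NCI 60-cell-line panel, single dose. Compound dissolved first in DMSO, then diluted in phosphate-buffered saline so that every final dilution held under 1% DMSO. Duplicate wells received cells at 6 × 10⁴ cells/ml. Controls held PBS/DMSO at the same dilution. Plates were incubated 48 h at 37 °C under 5% CO₂. Cells were then diluted 10-fold in saline and counted on a Coulter counter, with counts corrected for the dilution. Results are given as percent growth inhibition.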

[3] = tested on: SF-295; experiment: Growth inhibition of human SF295 cells at 10 uM after 48 hrs by coulter counter method; settings: SF-295, 48 h, read-out: GI; in short: as §2
[4] = tested on: SK-MEL-28; experiment: Growth inhibition of human SK-MEL-28 cells at 10 uM after 48 hrs by coulter counter method; settings: SK-MEL-28, 48 h, read-out: GI; in short: as §2
[5] = tested on: SNB-75; experiment: Growth inhibition of human SNB75 cells at 10 uM after 48 hrs by coulter counter method; settings: SNB-75, 48 h, read-out: GI; in short: as §2
[6] = tested on: MCF7; experiment: Growth inhibition of human MCF7 cells at 10 uM after 48 hrs by coulter counter method; settings: MCF7, 48 h, read-out: GI; in short: as §2
[7] = tested on: UACC-62; experiment: Growth inhibition of human UACC62 cells at 10 uM after 48 hrs by coulter counter method; settings: UACC-62, 48 h, read-out: GI; in short: as §2
[8] = tested on: CCRF-CEM; experiment: Growth inhibition of human CCRF-CEM cells at 10 uM after 48 hrs by coulter counter method; settings: read-out: GI; in short: as §2
[9] = Growth inhibition of human breast cancer cells after 48 hrs by coulter counter method; settings: Cancer cell lines; in short: as §1
[10] = tested on: HCT-116; experiment: Growth inhibition of human HCT116 cells at 10 uM after 48 hrs by coulter counter method; settings: HCT-116, 48 h, read-out: GI; in short: as §2
[11] = tested on: MDA-MB-468; experiment: Growth inhibition of human MDA-MB-468 cells at 10 uM after 48 hrs by coulter counter method; settings: MDA-MB-468, 48 h, read-out: GI; in short: as §2
[12] = tested on: SF-268; experiment: Growth inhibition of human SF268 cells at 10 uM after 48 hrs by coulter counter method; settings: SF-268, 48 h, read-out: GI; in short: as §2
[13] = Growth inhibition of human renal cancer cells after 48 hrs by coulter counter method; settings: Cancer cell lines; in short: as §1
[14] = Growth inhibition of human ovarian cancer cells after 48 hrs by coulter counter method; settings: Cancer cell lines; in short: as §1
[15] = tested on: EKVX; experiment: Growth inhibition of human EKVX cells at 10 uM after 48 hrs by coulter counter method; settings: read-out: GI; in short: as §2
[16] = tested on: SK-MEL-2; experiment: Growth inhibition of human SK-MEL-2 cells at 10 uM after 48 hrs by coulter counter method; settings: SK-MEL-2, 48 h, read-out: GI; in short: as §2
[17] = tested on: K562; experiment: Growth inhibition of human K562 cells at 10 uM after 48 hrs by coulter counter method; settings: K562, 48 h, read-out: GI; in short: as §2
[18] = Growth inhibition of human prostate cancer cells after 48 hrs by coulter counter method; settings: Cancer cell lines; in short: as §1
[19] = tested on: NCI-H322M; experiment: Growth inhibition of human NCI-H322M cells at 10 uM after 48 hrs by coulter counter method; settings: read-out: GI; in short: as §2
[20] = tested on: HT-29; experiment: Growth inhibition of human HT-29 cells at 10 uM after 48 hrs by coulter counter method; settings: HT-29, 48 h, read-out: GI; in short: as §2
[21] = tested on: T47D; experiment: Growth inhibition of human T47D cells at 10 uM after 48 hrs by coulter counter method; settings: read-out: GI; in short: as §2
[22] = tested on: NSCLC; experiment: Growth inhibition of human NSCLC cells after 48 hrs by coulter counter method; in short: as §1
[23] = tested on: SNB-19; experiment: Growth inhibition of human SNB19 cells at 10 uM after 48 hrs by coulter counter method; settings: SNB-19, 48 h, read-out: GI; in short: as §2
[24] = tested on: MOLT-4; experiment: Growth inhibition of human MOLT4 cells at 10 uM after 48 hrs by coulter counter method; settings: MOLT-4, 48 h, read-out: GI; in short: as §2
[25] = tested on: SK-MEL-5; experiment: Growth inhibition of human SK-MEL-5 cells at 10 uM after 48 hrs by coulter counter method; settings: SK-MEL-5, 48 h, read-out: GI; in short: as §2
[26] = tested on: SN12C; experiment: Growth inhibition of human SN12C cells at 10 uM after 48 hrs by coulter counter method; settings: read-out: GI; in short: as §2
[27] = tested on: HCT-15; experiment: Growth inhibition of human HCT15 cells at 10 uM after 48 hrs by coulter counter method; settings: HCT-15, 48 h, read-out: GI; in short: as §2
[28] = tested on: 786-0; experiment: Growth inhibition of human 786-0 cells at 10 uM after 48 hrs by coulter counter method; settings: 786-0, 48 h, read-out: GI; in short: as §2
[29] = tested on: UACC-257; experiment: Growth inhibition of human UACC257 cells at 10 uM after 48 hrs by coulter counter method; settings: UACC-257, 48 h, read-out: GI; in short: as §2
[30] = tested on: Malme-3M; experiment: Growth inhibition of human MALME-3M cells at 10 uM after 48 hrs by coulter counter method; in short: as §2
[31] = tested on: NCI-H226; experiment: Growth inhibition of human NCI-H226 cells at 10 uM after 48 hrs by coulter counter method; settings: NCI-H226, 48 h, read-out: GI; in short: as §2
[32] = Growth inhibition of human leukemia cells after 48 hrs by coulter counter method; settings: Leukemia cell; in short: as §1
[33] = tested on: MDA-MB-435; experiment: Growth inhibition of human MDA-MB-435 cells at 10 uM after 48 hrs by coulter counter method; settings: MDA-MB-435, 48 h, read-out: GI; in short: as §2
[34] = Growth inhibition of human CNS cancer cells after 48 hrs by coulter counter method; settings: Cancer cell lines; in short: as §1
[35] = tested on: KM12; experiment: Growth inhibition of human KM12 cells at 10 uM after 48 hrs by coulter counter method; settings: KM12, 48 h, read-out: GI; in short: as §2
[36] = tested on: ACHN; experiment: Growth inhibition of human ACHN cells at 10 uM after 48 hrs by coulter counter method; settings: read-out: GI; in short: as §2
[37] = tested on: A549; experiment: Growth inhibition of human A549 cells at 10 uM after 48 hrs by coulter counter method; settings: A549, 48 h, read-out: GI; in short: as §2
[38] = read-out: LC50 (the source's name)

O=C1CN2N=C(c3ccccc3)SC2=N1
GI50 [1]: 9.4 µM | LC50 [1]: 67.1 µM | TGI [1]: 24.9 µM | inhibition of growth at 10 µM [2]: 21.6% | inhibition of growth at 10 µM [3]: 90.6% | inhibition of growth at 10 µM [4]: 10.4% | inhibition of growth at 10 µM [5]: 88.3% | inhibition of growth at 10 µM [6]: 46.4% | inhibition of growth at 10 µM [7]: 27.8% | inhibition of growth at 10 µM [8]: 88.2% | GI50 [9]: 6.9 µM | TGI [9]: 23.7 µM | CC50 [9, 38]: 71.3 µM | inhibition of growth at 10 µM [10]: 42.6% | inhibition of growth at 10 µM [11]: 61.5% | inhibition of growth at 10 µM [12]: 20% | GI50 [13]: 8.9 µM | TGI [13]: 16.6 µM | CC50 [13, 38]: 42.3 µM | GI50 [14]: 7.7 µM | TGI [14]: 33.5 µM | CC50 [14, 38]: 83.9 µM | inhibition of growth at 10 µM [15]: 94.5% | inhibition of growth at 10 µM [16]: 14.1% | inhibition of growth at 10 µM [17]: 34.8% | GI50 [18]: 7.6 µM | TGI [18]: 18.3 µM | CC50 [18, 38]: 50.8 µM | inhibition of growth at 10 µM [19]: 22.1% | inhibition of growth at 10 µM [20]: 36.2% | inhibition of growth at 10 µM [21]: 33.2% | GI50 [22]: 9.7 µM | TGI [22]: 20.7 µM | CC50 [22, 38]: 55.7 µM | inhibition of growth at 10 µM [23]: 23.2% | inhibition of growth at 10 µM [24]: 37.5% | inhibition of growth at 10 µM [25]: 35.2% | inhibition of growth at 10 µM [26]: 32.9% | inhibition of growth at 10 µM [27]: 44.8% | inhibition of growth at 10 µM [28]: 25.1% | inhibition of growth at 10 µM [29]: 48.4% | growth inhibition (GI) [30]: Active | inhibition of growth at 10 µM [31]: 27.7% | GI50 [32]: 4.1 µM | TGI [32]: 25.9 µM | CC50 [32, 38]: > 100 µM | inhibition of growth at 10 µM [33]: 30.4% | GI50 [34]: 8.7 µM | TGI [34]: 18.8 µM | CC50 [34, 38]: 51.3 µM | inhibition of growth at 10 µM [35]: 21.8% | inhibition of growth at 10 µM [36]: 29.5% | inhibition of growth at 10 µM [37]: 39.2%
